Results from different studies.
Lines come from different studies, so protocols differ.
Target: D(2) dopamine receptor (DRD2, Homo sapiens, UniProt P14416)
Concentration: 10 µM

Structure (SMILES) | test | inhibition
C[C@H](NC(=O)Nc1cc2[nH]ncc2c(CO)n1)c1ccccn1 | cell-free assay | 17.7%
CCn1c2ccccc2c2cc(CNCCCN3CCOCC3)ccc21 | enzyme activity, inhibitor | 21.9%
O=C(c1ccc(F)cc1)N1CC(COc2ccc(Br)cc2)(C(=O)O)C1 | cell-free assay | -29.4%
Clc1cccc(OC[C@@H]2CN(CCN3CCc4ccccc43)CCO2)c1 | ligand displacement, radioligand | 62.7%
CN(C)c1ncnc(-c2ccc3nc(Nc4cc(CN5CCN(C(=O)CC(F)(F)F)CC5)ccn4)[nH]c3c2)c1Cl | ligand displacement | 10.6%
COc1cccc(N2CCN(C3CC(=O)N(c4cccc(OC)c4)C3=O)CC2)c1 (centres unmarked) | enzyme activity, inhibitor | 8.6%
Cc1ccnc(C)c1OC[C@H]1CN(CCN2CCc3ccccc32)CCO1 | ligand displacement, radioligand | 6.1%
COc1ccccc1N1CCN(CCCCN2C(=O)C3CCCCN3C2=O)CC1 (centres unmarked) | enzyme activity, inhibitor | 72.6%
O=C1NC(c2ccccn2)Sc2ccccc21 (centres unmarked) | ligand displacement | -3.91%
Cc1ncccc1OC[C@@H]1CN(CCN2CCc3ccccc32)CCO1 | ligand displacement, radioligand | 15.2%
N#Cc1cc(Cn2c(N3CCCC3)nc3ccccc32)ccc1F | ligand displacement | -11.5%
CCN(CC)c1ccc(C2Nc3ccc(C(=O)c4ccccc4)cc3NC3=C2C(=O)CC(C)(C)C3)cc1 (centres unmarked) | ligand displacement, radioligand | 99%
C[C@@H](c1cccc(C#N)c1)n1cc(Cl)cc(C(N)=O)c1=N | ligand displacement | -3.06%
O=C(CN1CCO[C@H](COc2cccc(Cl)c2)C1)N1CCc2ccccc21 | ligand displacement, radioligand | 15.1%
Cc1c(Cl)cccc1-c1ccc(CNCC(O)c2ccccc2)o1 (centres unmarked) | enzyme activity, inhibitor | 46.8%
c1cncc(OC[C@H]2CN(CCN3CCc4ccccc43)CCO2)c1 | ligand displacement, radioligand | 36.3%
O=C1C2CCCN2C(=O)N1CCCCN1CCN(c2ccccc2)CC1 (centres unmarked) | enzyme activity, inhibitor | 48.3%
O=C(CN1CCO[C@@H](COc2cccnc2)C1)N1CCc2ccccc21 | ligand displacement, radioligand | 5.5%
COc1cc(C(C)=O)ccc1OCC(O)CN1CCN(c2cc(Cl)ccc2C)CC1 (centres unmarked) | enzyme activity, inhibitor | 33%
Cc1ccc(-c2cnc([C@@]3(O)CC[C@H](C(=O)O)C(C)(C)C3)s2)cc1Nc1cccc(C(F)(F)F)n1 | ligand displacement | -5.34%
